Assay outcomes: PubChem BioAssay, several laboratories
Apaf1 inhib: human Apaf-1 inhibition; reconstituted apoptosome caspase-3 activity, DEVD-Rh110 fluorescence; inhibition, % at 20 µM; 0.71% of 330,000 active; AID 489030; active = inhibition of at least 40% at 20 µM;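 note: plate controls were DMSO wells for no effect and DEVD-CHO caspase inhibitor wells for full effect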
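Assay system – apoptosome proteins · Medium – Hepes buffer, pH 7.5 · Also added – cytochrome c with DEVD-Rh110 · Timing – 30 min compound preincubation, 50 min activation, room temperature · Detection – Rh110 fluorescence, excitation 480 nm, emission 540 nm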
MEKK2mut PB1 HTS: signal of MEK5 binding to mutant human MEKK2 PB1 domain | 0.35% of 290,000 active | bead flow cytometry, Alexa488-MEK5 binding to MEKK2 mutant | percent response, % at 10 µM; in the data active = percent response above about 24%, passing the limit was not always enough
MEKK2wt PB1 HTS: raises or lowers MEK5 binding to wildtype human MEKK2 PB1 domain. AID 1531. binding response (% of control), % at 10 µM. bead flow cytometry, Alexa488-MEK5 binding to MEKK2 WT; actives lie on both sides. 1.1% of 290,000 active. Q9Y2U5; in the data active = binding response below about 67% or above about 130%
PREPL inhibitor: inhibitors of human prolyl oligopeptidase-like enzyme PREPL | Q4J6C6 | recombinant PREPL, fluorescence polarization activity-based probe | inhibition, % at 5.96 µM | 0.68% of 320,000 active | AID 2751; in the data active = inhibition above about 43%;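 note: 0% = enzyme with DMSO and 100% = wells lacking enzyme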
UBC13 polyUb: human UBC13 polyubiquitination inhibition. 0.47% of 330,000 active. UBC13 polyubiquitin chain formation, TR-FRET. P61088. inhibition, % at 20 µM. AID 485273; in the data active = inhibition above about 45%, passing the limit was not always enough
Target sequence (P61088 whole entry, looked up): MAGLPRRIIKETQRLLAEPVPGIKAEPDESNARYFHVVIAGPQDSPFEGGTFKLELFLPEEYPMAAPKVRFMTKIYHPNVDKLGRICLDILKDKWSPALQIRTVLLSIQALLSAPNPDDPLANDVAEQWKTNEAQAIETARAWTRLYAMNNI
MEKK3 PB1 HTS: modulators (inhibitors or enhancers) of MEK5 binding to human MEKK3 PB1 domain | bead-based flow cytometry, Alexa488-MEK5 binding to MEKK3; actives lie on both sides; 0 = blocked by unlabeled MEK5, 100 = vehicle | 1.4% of 290,000 active | AID 1529 | binding response (% of control), % at 10 µM;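 active = binding response more than 3 SD above or below the average of its plate-row segment, actives on both sides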;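 note: Alexa488 bead fluorescence after subtracting the streptavidin-only scavenger bead signal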
Casp3 counter: caspase-3 inhibition (UBC13 counter-screen); shares compounds with UBC13 polyUb; Recombinant caspase-3, Caspase-Glo 3/7 luminescence, 60 min; inhibition, % at 20 µM; 4% of 1,400 active; AID 488856;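 active = mean inhibition across replicates above about 26%, limit read from the data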;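 note: plate controls were DMSO with caspase-3 for no effect and DMSO wells lacking enzyme for full effect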
Target sequence (P42574 whole entry, looked up): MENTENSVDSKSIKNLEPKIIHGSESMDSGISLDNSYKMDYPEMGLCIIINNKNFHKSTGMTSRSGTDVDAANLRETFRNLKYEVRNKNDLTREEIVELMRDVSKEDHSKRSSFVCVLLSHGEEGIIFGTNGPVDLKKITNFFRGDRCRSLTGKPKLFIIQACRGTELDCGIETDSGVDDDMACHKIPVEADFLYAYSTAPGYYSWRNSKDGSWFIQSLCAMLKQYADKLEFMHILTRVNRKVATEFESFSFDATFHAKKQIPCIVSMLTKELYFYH
UBC13 confirm: human UBC13 polyubiquitin inhibition, confirmed; shares compounds with UBC13 polyUb; UBC13 polyubiquitination, TR-FRET, biochemical; inhibition, % at 10 µM; 68% of 1,400 active; AID 488859; in the data active = inhibition above about 45%
* = called active by the depositor; ? = inconclusive; / = no result given. Only some compounds are listed: those with a hit (about 3.1% of all), similar ones and a draw of the others.

SMILES | Apaf1 inhib | MEKK2mut PB1 HTS | MEKK2wt PB1 HTS | PREPL inhibitor | UBC13 polyUb | MEKK3 PB1 HTS | Casp3 counter | UBC13 confirm
N#Cc1cnn2c(-c3cccc([N+](=O)[O-])c3)ccnc12 | 0 | / | / | 23 | -8 | / | / | /
CC(C)OC(=O)CSc1nc(Cc2ccccc2)nc2ccccc12 | 11 | -10 | 94 | 0 | 21 | 105 | / | /
COc1ccc(Cn2c(SCC(=O)NCc3ccco3)nc3ccsc3c2=O)cc1 | -2 | 3 | 99 | 6 | 66* | 97 | -4 | 74*
Fc1ccc(Nc2nc(NCc3ccco3)c3ccccc3n2)cc1 | 31 | 7 | 133 | 10 | 54* | 102 | 1 | 74*
COCCNC(=O)c1ccc(CS(=O)(=O)c2ccccc2OC)o1 | 4 | 2 | 106 | 4 | -2 | 107 | / | /
COc1c(-c2ccc(O)cc2)oc2cc(O)cc(O)c2c1=O | 12 | 4 | 107 | -9 | 7 | 105 | / | /
CCCCn1c(SCC(=O)Nc2cc(C)[nH]n2)nc2ccsc2c1=O | -13 | 0 | 96 | 3 | 50* | 99 | -2 | 53*
CN(C)c1ccc(C(C(=O)NCC2CCCO2)N(C(=O)c2snc(C(N)=O)c2N)c2ccccc2)cc1 (centres undefined) | 7 | 3 | 102 | -8 | 14 | 101 | / | /
Cc1ccc(Nc2nnc(-c3ccccc3N)o2)cc1C | -2 | -16 | 74 | 8 | 46* | 70 | 39* | 2
O=C(CSc1nc2ccccc2c(=O)n1Cc1ccccc1)Nc1ccc(Br)cc1C(=O)O | 12 | 0 | 95 | -2 | -5 | 100 | / | /
O=C(NNC(=O)c1nn(-c2ccc(F)cc2)ccc1=O)c1ccccc1Cl | 1 | 1 | 106 | 17 | 81* | 107 | -4 | 91*
O=C(Nc1ccc(C(F)(F)F)cc1[N+](=O)[O-])O[C@H]1[C@H](Cc2ccccc2)NS(=O)(=O)[C@H]2C[C@@H]3C=C[C@]12O3 | 10 | / | / | -6 | -7 | / | / | /
COc1ccc2c(CSc3nnc(-c4cccnc4)n3-c3ccccc3F)cc(=O)oc2c1 | 4 | 0 | 102 | 31 | 4 | 115 | / | /
S=c1nc[nH]c2c1[nH]c1ccccc12 | -13 | 4 | 117 | 4 | 82* | 120 | 4 | 103*
O=C1COc2ccc(C(=O)COc3ccc([N+](=O)[O-])cc3)cc2N1 | -34 | -7 | 98 | 1 | 5 | 96 | / | /
CCOC(=O)c1cc(-c2ccncc2)nc2c1c(C)nn2C | 18 | -4 | 95 | 7 | 113* | 87 | -2 | ?
O=C(NCC1CCN(Cc2ccc(F)cc2)CC1)C1CCCN(c2ncnc3c2nc2n3CCCCC2)C1 (centres undefined) | 4 | 3 | 107 | 14 | 78* | 98 | -3 | 95*
Cc1cc(NS(=O)(=O)c2ccc(NC(=O)c3ccc(Cl)cc3[N+](=O)[O-])cc2)no1 | -12 | 3 | 97 | 5 | 7 | 100 | / | /
Cc1nn(C)c(C)c1CCC(=O)N1CCCC(N2CCN(c3ccc(F)cc3)CC2)C1 (centres undefined) | -1 | 7 | 101 | 9 | -8 | 103 | / | /
CC1CCCCN1CCNC(=O)c1ccc2c(=O)n(Cc3ccc(Cl)cc3)c(=S)[nH]c2c1 (centres undefined) | 37 | 33* | 169* | -47 | 49* | 107 | -1 | 61*
COc1ccc(CCNC(=O)Cn2c(=O)n(-c3ccc(C)c(F)c3)c(=O)c3sccc32)cc1OC | -13 | 1 | 105 | 13 | 49* | 97 | 0 | 46*
O=C(NN1CC(C(=O)OCc2ccccc2F)CC1=O)c1ccccc1 (centres undefined) | 3 | 10 | 108 | 13 | -1 | 105 | / | /
CC(=O)Nc1ccc(OCC(O)CN2CCN(c3cc(Cl)ccc3C)CC2)cc1 (centres undefined) | -2 | 1 | 105 | 9 | 9 | 99 | / | /
Oc1ccc(C[C@@H]2CNCCN2CCCCC2CCCCC2)cc1 | 39 | / | / | -12 | 59* | / | -4 | 48*
